MDM2 E3 inh: MDM2-luciferase reporter signal enhancers, primary screen, MDM2 E3 ligase inhibitor project, cell-based, luminescence, 1536-well | 0.11% of 210,000 active | signal enhancement, % at 5 µM | AID 1230, 2008 | E3 ubiquitin-protein ligase Mdm2 (Homo sapiens), Q00987 | cell-based MDM2 ubiquitination luciferase reporter, 2 h; 0 = plate control, 100 = twice control, blank-subtracted;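 active = signal enhancement of 30% or more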;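 note: luminescence tracks abundance of the self-degrading MDM2-luciferase fusion protein; higher signal means inhibition of MDM2 E3 ligase activity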
Target sequence (Q00987 whole entry, looked up, the tested form may be a part): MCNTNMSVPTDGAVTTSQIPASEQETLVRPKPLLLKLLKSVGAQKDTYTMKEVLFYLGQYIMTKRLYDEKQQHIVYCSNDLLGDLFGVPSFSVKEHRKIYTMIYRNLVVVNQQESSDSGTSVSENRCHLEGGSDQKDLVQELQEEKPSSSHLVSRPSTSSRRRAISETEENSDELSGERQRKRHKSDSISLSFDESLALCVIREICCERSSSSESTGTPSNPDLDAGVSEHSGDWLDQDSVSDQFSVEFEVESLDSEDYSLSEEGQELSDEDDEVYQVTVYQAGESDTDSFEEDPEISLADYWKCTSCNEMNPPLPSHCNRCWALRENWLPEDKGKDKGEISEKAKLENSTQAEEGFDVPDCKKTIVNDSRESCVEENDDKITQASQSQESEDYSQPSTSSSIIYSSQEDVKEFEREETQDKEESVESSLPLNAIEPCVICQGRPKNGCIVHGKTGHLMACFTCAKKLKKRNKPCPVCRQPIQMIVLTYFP
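system = mammalian cells stably expressing self-ubiquitinating, self-degrading MDM2 E3–luciferase fusion | quantity = 2000 cells per well seeded | incubation = 4 h cell settling then 2 h compound exposure, 37 °C | signal = SteadyLite luminescence, 15 min reagent step | benchmarks = plate control and blank wells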
zVAD death inh: inhibitors of zVAD-triggered necroptosis, primary screen, L929 cells | viability rescue, % at 10 µM | L929 zVAD necroptosis rescue, ATP luminescence, 24 h; with zVAD 60 µM | AID 1377, 2008 | 0.38% of 220,000 active;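 active = activation, scaled between plate controls, above about 75%, limit read from the data; inactive = activation under that limit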;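 note: 0% = zVAD with DMSO and 100% = DMSO alone without zVAD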
TNF death inh: inhibitors of TNF-alpha triggered necroptosis, primary screen, cell-based, Jurkat FADD-/-, single concentration | Jurkat FADD-/- TNF necroptosis rescue, ATP luminescence, 24 h; 0 = TNF only, 100 = no-TNF cells | activation (protection from cell death), % at 10 µM | 0.068% of 220,000 active | AID 463075, 2010;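 active = activation, meaning protection from cell death, of at least 50% relative to plate controls; inactive = activation below 50%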;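 note: necroptosis triggered by 40 ng/mL TNF-alpha added together with compound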
Autophagy HCS: autophagy modulators in MEF cells, primary screen, imaging, high-content, MEF GFP-LC3. MEF GFP-LC3 puncta imaging; test concentration mostly 10 µM. calls only at 10 µM (by protocol). 0.98% of 190,000 active;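 active = percentage of spot-positive cells more than 3 SD above its plate mean, without a fluorescence outlier flag or 80% toxicity; inconclusive = no clear call, values can overlap the other calls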;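 note: spot-positive cell cutoff set from DMSO-treated cells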
Dynein transport: inhibitors of GR-EGFP nuclear translocation, primary screen, dynein cargo transport inhibitor project, imaging, high-content, 3617.4 mouse cells. test concentration mostly 20 µM; stimulated with dexamethasone, 1 µM; active compounds read low. z-score, hits read low. 0.47% of 220,000 active;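 active = plate z-score of nuclear minus cytoplasmic receptor signal below a set negative limit, without overly bright fluorescence or cell loss, cut at about -3.5 in these data, passing the limit was not always enough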;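 note: z-score of nuclear minus cytoplasmic ring GR-EGFP intensity difference per well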
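Buffer or medium: tet-free, stripped-serum medium; reagent: dexamethasone at 1.0 µM final, 30 min; incubation: 48 h induction, 1 h compound, 30 min dex at 37 °C; measured by: formaldehyde fixation, Hoechst nuclear stain, 10x automated fluorescence imaging; read-out: nuclear-to-cytoplasmic GR-EGFP distribution per well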
Dynein confirm: dynein cargo transport inhibitors, GR-EGFP translocation, confirmation, imaging, high-content imaging, GR-EGFP cells. 69% of 1,000 active. 3617.4 GR-EGFP nuclear translocation imaging, dexamethasone-induced. calls only at 20 µM. shares compounds with Dynein transport;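 active = inhibition of receptor movement into the nucleus at or above a set limit in both runs, with normal cell brightness and cell count; inconclusive = limit reached in only one run, brightness and count normal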;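 note: dexamethasone at 1 µM final in well for 30 min; nuclear minus cytoplasmic GR-EGFP mean intensity difference in channel 2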
The depositor's hits bear a star; i = inactive; ? = inconclusive; · = not tested or not shown; + = active, no number. Hits are enriched below; roughly 1.8% of the tested compounds scored in any of these assays.

SMILES	MDM2 E3 inh	zVAD death inh	TNF death inh	Autophagy HCS	Dynein transport	Dynein confirm
Clc1ncnc2scc(C3COc4ccccc4O3)c12 (stereo unspecified)	0	0	-14	i	-4.2*	+
CCCCn1cnc2c(c(-c3ccccc3)c(-c3ccccc3)n2Cc2ccco2)c1=N	4	5	-15	·	-3.7	·
Cn1c(=O)[nH]c(=O)c2c1nc(N1CCNCC1)n2Cc1cccc2ccccc12	7	2	-1	i	1.9	·
O=C(NC(=S)Nc1nc2c(s1)CSc1ccccc1-2)c1ccccc1	-29	0	-6	i	-3.5*	i
Cc1cn(-c2ccccc2)c(C)c1/C=N\Nc1nc(N2CCOCC2)nc(N2CCOCC2)n1	-9	-1	0	i	-0.48	·
COc1ccc(Oc2ccc(/C=C/C(=O)c3ccc(O)cc3)cc2[N+](=O)[O-])cc1	-10	·	-13	i	-3.6*	+
O=Cc1[nH]c2ccccc2c1N(C(=O)CCl)c1ccccc1	-3	0	-7	·	-7.6	+
COC(=O)c1ccc(-n2nnnc2SCC(=O)Nc2ccccc2OC)cc1	·	19	1	i	-0.33	·
Cc1nc(C)c(NC(=O)OC(C)C)cc1NC(=O)OC(C)C	-7	3	0	i	-1.1	·
CC(C)=NNC(=O)c1c(O)c2ccccc2[nH]c1=O	-15	1	6	·	-0.17	·
COc1ccc(C(=O)C(CN2CCCC2)c2ccccc2)cc1 (stereo unspecified)	-16	63	-15	i	-4.3*	+
COC(=O)[C@@]1(Cc2ccc(OC)cc2)[C@@H]2[C@@H](CC(=O)[C@H]2CC(=O)C(=O)N(C)C)CN1C(=O)c1ccccc1	·	1	0	i	-0.71	·
CC(C)N=c1scc(-c2cccs2)n1/N=C/c1ccc(O)c(O)c1O	6	1	-3	i	-4.2*	+
Cc1c(Br)c(C(F)(F)F)nn1CC(=O)NCc1ccccc1	-5	0	2	i	-0.033	·
COc1cccc(-n2nnnc2S(C)(=O)=O)c1	-7	4	-13	i	-4.5*	+
CCOC(=O)c1c(-c2ccccc2)csc1NC(=O)/C(C#N)=C/c1ccc(O)c(OC)c1	9	0	3	+	-4.7*	+
O=C(NCc1cccnc1)/C(=C\c1ccc(-c2ccc(Cl)c(Cl)c2)o1)S(=O)(=O)c1ccccc1	·	-1	-15	i	-4.2*	+
CC1=NOC(=O)/C1=C\c1ccc(-c2ccc(Br)cc2)o1	-8	-1	-5	i	-4.1*	?
CCn1nc(C)cc1C(=O)Sc1cccc(Br)c1	-7	0	-22	·	-4*	+
Cc1ccc(-c2nc3cnccn3c2Nc2ccccc2)o1	-3	0	-4	i	-3.9*	i
Cc1cc(/C=C2\Sc3ccccc3N2C)cc(C)[n+]1CC1CCCO1 (stereo unspecified)	-46	0	-7	+	-5.6	i
CCC1=C2CC[C@H]3C(=O)N(c4ccccc4)C(=O)[C@H]3[C@H]2[C@@]2(C)C(=NCc3ccccc3)OC(=O)N2C1=O	18	1	-3	·	-4.2*	+
CCCCCCN(C(=O)CCl)c1ccccc1	4	-1	-24	·	-4.7*	+
O=C(Nc1ccccc1)c1cccc(Cn2cc(C(F)(F)F)ccc2=O)c1	-8	0	1	·	2.1	·
N=c1oc2c3c4c(cc2cc1C(=O)Nc1ccccc1)CCCN4CCC3	-40	0	-2	i	-4.6*	+
SMILES	MDM2 E3 inh	zVAD death inh	TNF death inh	Autophagy HCS	Dynein transport	Dynein confirm
CC1CCN(CC(CS(=O)(=O)c2ccc([N+](=O)[O-])cc2)N2CCC(C)CC2)CC1 (stereo unspecified)	-6	35	-30	·	-4.7*	+
O=C(/C=C\c1cccs1)N1CCN(Cc2ccc3c(c2)OCO3)CC1	-12	3	1	i	-0.21	·
CCOC(=O)C(C)Sc1nc(=O)n2cccc(C)c2n1 (stereo unspecified)	-3	0	-2	i	1.3	·
O=C(/C=C/NNC(=O)c1ccc(Cl)cc1)c1ccccc1	-9	6	5	i	-6.2*	+
CC(=O)N1/C(=C/c2ccc(N(C)C)cc2)C(=O)c2ccccc21	4	-2	-7	i	-5.8*	+
CC(C)CC(=O)/C=C/n1c(=S)oc2ccccc21	58*	0	-6	i	-4*	+
CC1=C(C(=O)OCC2CCCO2)C(c2ccc(C)cc2)C2=C(CC(C)(C)CC2=O)N1 (stereo unspecified)	-1	-1	1	i	1.5	·
COc1ccc(N(C(=O)CCl)C(C(=O)NCCc2ccccc2)c2cccs2)cc1 (stereo unspecified)	-14	2	-13	i	-5.3*	+
CCOC(=O)c1cc(C#N)c(C)nc1N(CC)CC	-9	0	4	·	-0.18	·
c1ccc(-c2ccc(-c3nccc4ccccc34)[nH]2)cc1	-69	1	-5	·	-4.6	i
O=C(Oc1oc(-c2ccco2)nc1C=Nc1ccccc1)c1ccoc1	12	1	-19	i	-4*	+
CC(=O)/C=C/n1c(=S)oc2ccccc21	51*	12	23	+	-4.1*	+
CN(C)c1ccc(/C=C2\CCC/C(=C\c3ccccc3)C2=O)cc1	-2	1	0	i	-6.3	i
O=C(CCCN1C(=O)/C(=C\c2cccc(Br)c2)SC1=S)Nc1cccnc1	·	1	3	i	-0.89	·
O=[N+]([O-])c1ccc(/C=C/C2=NN(c3ccccc3)C(c3ccco3)C2)o1 (stereo unspecified)	-8	1	-5	+	-6.8	+
CN1CC=C2C(C#N)=C(N)C(C#N)(C#N)C(Cc3ccccc3)C2C1 (stereo unspecified)	16	0	0	?	-4.6	i
Cc1nnc(SCC(=O)N2c3ccccc3C(C)(c3ccccc3)CC2(C)C)s1 (stereo unspecified)	0	0	0	i	0.073	·
COc1cccc(/C=C/C(=O)c2cccc([N+](=O)[O-])c2)c1OC	3	0	-5	+	-5.3*	+

Screening results (PubChem)
